According to ChEMBL document CHEMBL1140069, “In vitro antifungal activity of polyfunctionalized 2-(hetero)arylquinolines prepared through imino Diels-Alder reactions” (2008):
In brackets after ≈: the same amount, converted by molar mass.

Key:
Type in all cases: functional
Cryptococcus neoformans [1] = test: Antimicrobial activity against Cryptococcus neoformans ATCC 32264 at 25 ug/ml after 48 hrs; conditions: ATCC 32264, 48 h
Outline: (§1)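 Percent growth inhibition in 96-well microplates. Compound stocks in DMSO (≤2%) were diluted in RPMI-1640 to final 100–6.25 µg/mL, and 100 µL inoculum was added (final 200 µL). Controls were a growth well (inoculum with matching DMSO, no compound) and a sterility well (no inoculum). Inhibition was calculated against growth and sterility wells.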

Cryptococcus neoformans [2] = test: Antimicrobial activity against Cryptococcus neoformans IM 00319 isolate at 100 ug/ml after 48 hrs; outline: as §1
Candida parapsilosis [3] = test: Antimicrobial activity against Candida parapsilosis C124 isolate at 12.5 ug/ml after 24 hrs; conditions: Lodderomyces parapsilosis; outline: as §1
Cryptococcus neoformans [4] = test: Antimicrobial activity against Cryptococcus neoformans IM 031706 isolate at 25 ug/ml after 48 hrs; outline: as §1
Cryptococcus neoformans [5] = test: Antimicrobial activity against Cryptococcus neoformans IM 031631 isolate at 50 ug/ml after 48 hrs; outline: as §1
Candida albicans [6] = test: Antimicrobial activity against Candida albicans C130 isolate at 6.25 ug/ml after 24 hrs
Outline: (§2)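 Growth-inhibition microplate test. Strains are grown on Sabouraud-chloramphenicol agar for 48 h at 30 °C, and inoculum is added to RPMI-1640 containing compound at a final 100–6.25, with DMSO ≤2%. Each strain has a growth control (same DMSO, no compound) and a sterility control.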

Candida parapsilosis [7] = test: Antimicrobial activity against Candida parapsilosis C124 isolate at 6.25 ug/ml after 24 hrs; conditions: Lodderomyces parapsilosis; outline: as §1
Cryptococcus neoformans [8] = test: Antimicrobial activity against Cryptococcus neoformans IM 972751 isolate at 6.25 ug/ml after 48 hrs
Outline: (§3)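 Clinical Cryptococcus isolates kept on Sabouraud-dextrose agar slopes; inoculum 1–5 × 10³ CFU/mL. Quinoline DMSO stocks were diluted in RPMI-1640 to final 100–6.25 µg/mL, with DMSO ≤2%. An equal volume of inoculum was added (200 µL per well). Run in triplicate.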

Cryptococcus neoformans [9] = test: Antimicrobial activity against Cryptococcus neoformans IM 031706 isolate at 100 ug/ml after 48 hrs; outline: as §1
Nakaseomyces glabratus [10] = test: Antimicrobial activity against Candida glabrata C115 isolate at 100 ug/ml after 24 hrs; outline: as §2
Nakaseomyces glabratus [11] = test: Antimicrobial activity against Candida glabrata C115 isolate at 50 ug/ml after 24 hrs; outline: as §1
Aspergillus fumigatus = test: Antifungal activity against Aspergillus fumigatus ATTC 26934 after 48 hrs by broth microdilution technique
Outline: (§4)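 CLSI broth microdilution: M-27 A2 for yeasts and M-38 A for filamentous fungi. Medium is RPMI-1640 buffered to pH 7.0 with MOPS. Compound is diluted twofold from 250 to 0.98, final DMSO ≤2%. Inoculum is 1–5 × 10³ CFU/mL. Plates are incubated at 35 °C in a moist, dark chamber and read visually at 48 h. MIC100 is the lowest concentration giving total growth inhibition versus drug-free control.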

Cryptococcus neoformans [12] = test: Antimicrobial activity against Cryptococcus neoformans IM 983036 isolate at 6.25 ug/ml after 48 hrs; outline: as §3
Trichophyton rubrum = test: Antifungal activity against Trichophyton rubrum C110 after 48 hrs by broth microdilution technique; conditions: read-out: MIC; outline: as §4
Candida parapsilosis [13] = test: Antimicrobial activity against Candida parapsilosis C124 isolate at 100 ug/ml after 24 hrs; conditions: Lodderomyces parapsilosis; outline: as §1
Aspergillus niger = test: Antifungal activity against Aspergillus niger ATCC 9029 after 48 hrs by broth microdilution technique; conditions: ATCC 9029, 48 h; outline: as §4
Cryptococcus neoformans [14] = test: Antimicrobial activity against Cryptococcus neoformans IM 972724 isolate at 25 ug/ml after 48 hrs; outline: as §3
Candida albicans [15] = test: Antimicrobial activity against Candida albicans C128 isolate at 6.25 ug/ml after 24 hrs; outline: as §2
Cryptococcus neoformans [16] = test: Antimicrobial activity against Cryptococcus neoformans IM 983036 isolate at 100 ug/ml after 48 hrs; outline: as §3
Cryptococcus neoformans [17] = test: Antimicrobial activity against Cryptococcus neoformans IM 961951 isolate at 100 ug/ml after 48 hrs; outline: as §1
Cryptococcus neoformans [18] = test: Antimicrobial activity against Cryptococcus neoformans IM 042074 isolate at 25 ug/ml after 48 hrs; outline: as §1
Candida albicans [19] = test: Antimicrobial activity against Candida albicans C129 isolate at 25 ug/ml after 24 hrs; outline: as §2
Cryptococcus neoformans [20] = test: Antimicrobial activity against Cryptococcus neoformans IM 00319 isolate at 6.25 ug/ml after 48 hrs; outline: as §1
Candida albicans [21] = test: Antimicrobial activity against Candida albicans C129 isolate at 6.25 ug/ml after 24 hrs; outline: as §2
Saccharomyces cerevisiae = test: Antifungal activity against Saccharomyces cerevisiae ATCC 9763 after 48 hrs by broth microdilution technique; conditions: ATCC 9763, 48 h; outline: as §4
Candida albicans [22] = test: Antimicrobial activity against Candida albicans C126 isolate at 50 ug/ml after 24 hrs; outline: as §2
Cryptococcus neoformans [23] = test: Antimicrobial activity against Cryptococcus neoformans IM 052470 isolate at 12.5 ug/ml after 48 hrs; outline: as §1
Candida albicans [24] = test: Antimicrobial activity against Candida albicans C130 isolate at 50 ug/ml after 24 hrs; outline: as §2
Pichia kudriavzevii = test: Antimicrobial activity against Candida krusei C117 isolate at 100 ug/ml after 24 hrs; outline: as §1
Nakaseomyces glabratus [25] = test: Antimicrobial activity against Candida glabrata C115 isolate at 6.25 ug/ml after 24 hrs; outline: as §1
Candida albicans [26] = test: Antimicrobial activity against Candida albicans C127 isolate at 50 ug/ml after 24 hrs; conditions: C127, 24 h; outline: as §2
Cryptococcus neoformans [27] = test: Antimicrobial activity against Cryptococcus neoformans IM 983040 isolate at 6.25 ug/ml after 48 hrs; outline: as §3
Cryptococcus neoformans [28] = test: Antimicrobial activity against Cryptococcus neoformans IM 052470 isolate at 50 ug/ml after 48 hrs; outline: as §1
Candida albicans [29] = test: Antimicrobial activity against Candida albicans C126 isolate at 100 ug/ml after 24 hrs; outline: as §2
Candida albicans [30] = test: Antimicrobial activity against Candida albicans ATCC 10231 at 12.5 ug/ml after 24 hrs; conditions: ATCC 10231, 24 h; outline: as §2
Cryptococcus neoformans [31] = test: Antimicrobial activity against Cryptococcus neoformans IM 031631 isolate at 12.5 ug/ml after 48 hrs; outline: as §1
Candida parapsilosis [32] = test: Antimicrobial activity against Candida parapsilosis C124 isolate at 25 ug/ml after 24 hrs; conditions: Lodderomyces parapsilosis; outline: as §1
Candida albicans [33] = test: Antimicrobial activity against Candida albicans C128 isolate at 25 ug/ml after 24 hrs; outline: as §2
Cryptococcus neoformans [34] = test: Antimicrobial activity against Cryptococcus neoformans IM 972724 isolate at 12.5 ug/ml after 48 hrs; outline: as §3
Cryptococcus neoformans [35] = test: Antifungal activity against Cryptococcus neoformans ATCC 32264 after 48 hrs by broth microdilution technique; conditions: ATCC 32264, 48 h; outline: as §4
Candida albicans [36] = test: Antimicrobial activity against Candida albicans ATCC 10231 at 25 ug/ml after 24 hrs; conditions: ATCC 10231, 24 h; outline: as §2
Cryptococcus neoformans [37] = test: Antimicrobial activity against Cryptococcus neoformans IM 031706 isolate at 12.5 ug/ml after 48 hrs; outline: as §1
Candida albicans [38] = test: Antifungal activity against Candida albicans ATCC 10231 after 48 hrs by broth microdilution technique; conditions: ATCC 10231, 48 h; outline: as §4
Candida albicans [39] = test: Antimicrobial activity against Candida albicans C127 isolate at 12.5 ug/ml after 24 hrs; conditions: C127, 24 h; outline: as §2

Question: c1ccc2nc(-c3ccncc3)ccc2c1 was tested. Which inhibition at 25 µg/mL (Cryptococcus neoformans [1]) did it give?
Answer: 100%

Question: And the inhibition at 100 µg/mL (Cryptococcus neoformans [2])?
Answer: 92%

Question: And the inhibition at 12.5 µg/mL (Candida parapsilosis [3])?
Answer: 0%

Question: And the inhibition at 25 µg/mL (Cryptococcus neoformans [4])?
Answer: 57%

Question: And the inhibition at 50 µg/mL (Cryptococcus neoformans [5])?
Answer: 75%

Question: And the inhibition at 6.25 µg/mL (Candida albicans [6])?
Answer: 0%

Question: And the inhibition at 6.25 µg/mL (Candida parapsilosis [7])?
Answer: 0%

Question: What about the inhibition at 6.25 µg/mL (Cryptococcus neoformans [8]) of the same compound?
Answer: 0%

Question: And the inhibition at 100 µg/mL (Cryptococcus neoformans [9])?
Answer: 100%

Question: And the inhibition at 100 µg/mL (Nakaseomyces glabratus [10])?
Answer: 75%

Question: And the inhibition at 50 µg/mL (Nakaseomyces glabratus [11])?
Answer: 4%

Question: And the MIC (Aspergillus fumigatus)?
Answer: 50 µg/mL (≈ 242 µM)

Question: And the inhibition at 6.25 µg/mL (Cryptococcus neoformans [12])?
Answer: 0%

Question: What about the MIC (Trichophyton rubrum) of the same compound?
Answer: 50 µg/mL (≈ 242 µM)

Question: What about the inhibition at 100 µg/mL (Candida parapsilosis [13]) of the same compound?
Answer: 55%

Question: And the MIC (Aspergillus niger)?
Answer: 50 µg/mL (≈ 242 µM)

Question: What about the inhibition at 25 µg/mL (Cryptococcus neoformans [14]) of the same compound?
Answer: 8%

Question: And the inhibition at 6.25 µg/mL (Candida albicans [15])?
Answer: 0%

Question: And the inhibition at 100 µg/mL (Cryptococcus neoformans [16])?
Answer: 79%

Question: What about the inhibition at 100 µg/mL (Cryptococcus neoformans [17]) of the same compound?
Answer: 97%

Question: What about the inhibition at 25 µg/mL (Cryptococcus neoformans [18]) of the same compound?
Answer: 87%

Question: And the inhibition at 25 µg/mL (Candida albicans [19])?
Answer: 50%

Question: And the inhibition at 6.25 µg/mL (Cryptococcus neoformans [20])?
Answer: 12%

Question: What about the inhibition at 6.25 µg/mL (Candida albicans [21]) of the same compound?
Answer: 0%

Question: And the MIC (Saccharomyces cerevisiae)?
Answer: 50 µg/mL (≈ 242 µM)

Question: What about the inhibition at 50 µg/mL (Candida albicans [22]) of the same compound?
Answer: 32%

Question: What about the inhibition at 12.5 µg/mL (Cryptococcus neoformans [23]) of the same compound?
Answer: 24%

Question: And the inhibition at 50 µg/mL (Candida albicans [24])?
Answer: 84%

Question: And the inhibition at 100 µg/mL (Pichia kudriavzevii)?
Answer: 66%

Question: And the inhibition at 6.25 µg/mL (Nakaseomyces glabratus [25])?
Answer: 0%

Question: What about the inhibition at 50 µg/mL (Candida albicans [26]) of the same compound?
Answer: 65%

Question: What about the inhibition at 6.25 µg/mL (Cryptococcus neoformans [27]) of the same compound?
Answer: 0%

Question: And the inhibition at 50 µg/mL (Cryptococcus neoformans [28])?
Answer: 75%

Question: What about the inhibition at 100 µg/mL (Candida albicans [29]) of the same compound?
Answer: 69%

Question: What about the inhibition at 12.5 µg/mL (Candida albicans [30]) of the same compound?
Answer: 41%

Question: What about the inhibition at 12.5 µg/mL (Cryptococcus neoformans [31]) of the same compound?
Answer: 36%

Question: What about the inhibition at 25 µg/mL (Candida parapsilosis [32]) of the same compound?
Answer: 0%

Question: What about the inhibition at 25 µg/mL (Candida albicans [33]) of the same compound?
Answer: 0%

Question: What about the inhibition at 12.5 µg/mL (Cryptococcus neoformans [34]) of the same compound?
Answer: 0%

Question: What about the MIC (Cryptococcus neoformans [35]) of the same compound?
Answer: 50 µg/mL (≈ 242 µM)

Question: What about the inhibition at 25 µg/mL (Candida albicans [36]) of the same compound?
Answer: 63%

Question: What about the inhibition at 12.5 µg/mL (Cryptococcus neoformans [37]) of the same compound?
Answer: 41%

Question: What about the MIC (Candida albicans [38]) of the same compound?
Answer: 100 µg/mL (≈ 485 µM)

Question: And the inhibition at 12.5 µg/mL (Candida albicans [39])?
Answer: 0%
